The term MIC denotes the smallest concentration in the dilution series that meets the test's criterion for growth inhibition. Lower therefore signals greater potency.

≈ marks a conversion by molar mass, not a printed value.

Common to all, as to assay type: functional
The test system of assay [1] is Mycobacterium tuberculosis. The assay is described as follows: Antimicrobial activity against drug-susceptible Mycobacterium tuberculosis isolate 6 expressing wild type atpE selected after 30 times MIC drug exposure. In short, it runs like this: (§1)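 Each resistant mutant clone (one colony picked per independent fluctuation culture selected on drug agar) is suspended in PBS, sonicated and applied by 96-pin replicator. Nonselective and rifampin control plates are included. Plates are read after 4 weeks; MIC is the lowest concentration with no visible growth.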

Assay [2] has as its system Mycobacterium tuberculosis. The assay is described as follows: Antimicrobial activity against drug-susceptible Mycobacterium tuberculosis H37Rv expressing wild type atpE selected after 30 times MIC drug exposure. In short, it runs like this:
as §1

Assay [3] concerns Mycobacterium tuberculosis. The assay is described as follows: Antimicrobial activity against drug-susceptible Mycobacterium tuberculosis Mycobacterium tuberculosis H37Rv expressing wild type atpE and F0 operon selected after 10 times MIC drug exposure. The method, boiled down: as §1
In assay [4] the test system is Mycobacterium tuberculosis. The assay is described as follows: Antimicrobial activity against drug-susceptible Mycobacterium tuberculosis isolate 6 expressing wild type atpE selected after 10 times MIC drug exposure. The method, boiled down: as §1
Assay [5] concerns Mycobacterium tuberculosis. In words: Antimicrobial activity against drug-susceptible Mycobacterium tuberculosis isolate 4 expressing wild type atpE and F0 operon selected after 10 times MIC drug exposure. In short, it runs like this:
as §1

For assay [6], the system named is Mycobacterium tuberculosis. The assay is described as follows: Antimicrobial activity against drug-susceptible Mycobacterium tuberculosis H37Rv expressing wild type atpE selected after 10 times MIC drug exposure. The method, boiled down:
as §1

For assay [7], the system named is Mycobacterium tuberculosis. The assay is described as follows: Antimicrobial activity against drug-susceptible Mycobacterium tuberculosis H37Rv.
The test system of assay [8] is Mycobacterium tuberculosis. In words: Antimicrobial activity against drug-susceptible Mycobacterium tuberculosis isolate 4 expressing wild type atpE selected after 10 times MIC drug exposure. The method, boiled down:
as §1

`COc1nc2ccc(Br)cc2cc1[C@@H](c1ccccc1)[C@@](O)(CCN(C)C)c1cccc2ccccc12` [BEDAQUILINE]: the MIC in assay [1] came to 0.12 µg/mL (≈ 0.216 µM); in assay [2], 0.24 µg/mL (≈ 0.432 µM); in assay [3], 0.48 µg/mL (≈ 0.864 µM); in assay [4] it was 0.24 µg/mL (≈ 0.432 µM); in assay [5], 0.3 µg/mL (≈ 0.54 µM); in assay [6] it was 0.48 µg/mL (≈ 0.864 µM). Also, the MIC in assay [7] turned out to be 0.03 µg/mL (≈ 0.054 µM); in assay [8], 0.12 µg/mL (≈ 0.216 µM).

The record behind these values is ChEMBL document CHEMBL1255391, “Rates and mechanisms of resistance development in Mycobacterium tuberculosis to a novel diarylquinoline ATP synthase inhibitor” (2010).
